Measured values as given in the EternaBench riboswitch data.

Tested on: MS2 coat protein
Assay: apparent Kd, MS2 coat protein; higher = weaker binding; RNA-MaP array; FMN 200 µM where present
Procedure, shortened: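 In 100 mM Tris-HCl pH 7.5, 80 mM KCl, 4 mM MgCl2, BSA, DTT, yeast tRNA and Tween-20, SNAP-549-labelled MS2 coat protein was titrated from 0.7 or 1.5 nM, doubling to 3 µM, over designs transcribed by stalled E. coli RNA polymerase on Illumina sequencing-chip clusters. This was done first without ligand, then with ligand held constant. After green signal was normalised to red-channel RNA signal and control-cluster median Fmax, the apparent Kd was taken as the median of filtered per-cluster binding-curve fits.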

[1] = designed as: OFF switch for flavin mononucleotide, no ligand
[2] = ligand present: flavin mononucleotide, designed as: OFF switch for flavin mononucleotide
[3] = designed as: ON switch for flavin mononucleotide, no ligand
[4] = ligand present: flavin mononucleotide, designed as: ON switch for flavin mononucleotide

Sequence | apparent Kd [1] | apparent Kd [2] | apparent Kd [3] | apparent Kd [4]
CUAGCAACAUGAGGAUCACCCAUGUAGGAUAUCGCUAUUGUAAUCAUGAAACAUGAUUACAAUAGCGAGAAGGACAUAUGCUAG | 0.00644 µM | 0.00928 µM |  | 
CGUGUUUAUGUGAGGAUAUUAUCAAGCUGAUUGUGUAAGAAGGCACAUGAGGAUCACCCAUGUGGCGAUUCCGC | 0.0342 µM | 0.215 µM |  | 
AGAUGUGAACAUGAGGAUCACCCAUGUGACUAGGUUUAUUUCAGAAGGCAUUAAUAGAGAUUAUAUGAGGAUAUGAAGUUUUAA |  |  | 0.0118 µM | 0.00711 µM
UUCAAAUUCGUAGGAUAUGUAUAUAUUUUCUACAUGAGGAUCACCCAUGUUACCAUUUUUUAUUGACAGAAGGACGUAAUCUAA |  |  | 0.0346 µM | 0.0138 µM
AAACACAAACAUGAGGAUCACCCAUGUGGCGAAAGCCUUGGGAGAAGGGCGAUUGCAAAGCAAUCGCAGGAUAUUCGUAUUGUG |  |  | 0.37 µM | 0.0269 µM
GGAUCGAAAGUGAGGAUAUGCUGGUCCUUGGAUCAGCAGAAGGCACAUGAGGAUCACCCAUGUUUCCACGGUCC | 0.0195 µM | 0.091 µM |  | 
CUUCUGUGAGGAUAUGUGAACCCGUGCCGAAAGGAUGGGAAACAGAAGGCACAUGAGGAUCACCCAUGUAAAAU | 0.0353 µM | 0.179 µM |  | 
AGAUAGUCAGGAUAUACAUGGAUGAUACACGUAUUUCCACUACAUGAGGAUCACCCAUGUAGAAGGGACUAUCA | 0.0276 µM | 0.0151 µM |  | 
AAGUAGAUCCGAGGAUAUACAAUCCGGAAACGGUACAUGAGGAUCACCCAUGUAGAAGGCGGAUCUACAGGUACUAAAGUACCC | 0.00561 µM | 0.00806 µM |  | 
GGGAAGGUUAGAGGAUAUAUUGUGUGUGAGAGAAUAGAAGGCUAAACAUGAGACACACACAUGAGGAUCACCCAUGUUAUGUUU |  |  | 0.147 µM | 0.091 µM
GGUACUCAAAGAGUACCACUACGAACAUGAGGAUCACCCAUGUAGGAUAUGCUACUCAAAGAGUAGCAGAAGGACAUGUGCCUA | 0.0179 µM | 0.123 µM |  | 
CACGGAUAGUAGAAGGGUGACAUGAGGAUCACCCAUGUACACAUGCGUAUUAAAGUAUGUGAUCCACAGGAUAUACUAUCCGUG |  |  | 0.776 µM | 0.0938 µM
UUUUCAUCAUCAGGAUAUUAACGUGGGCUACUUUAAGAAGGGAUAGUGGGAGAGCACGUGAAACAUGAGGAUCACCCAUGUUGU |  |  | 0.0122 µM | 0.00973 µM
AACUACCCGUCAGGAUAUCGCCGUAGGUCCUCGGGUCUCGCCGUCAUACAUGAGGAUCACCCAUGUGAGAAGGGACGGGUUUCA | 0.0209 µM | 0.137 µM |  | 
AAAAAGUGAGGAUAUGCACUGUCCUGUAGACGCGAGCAGUUGUAGAAGGCACAUGAGGAUCACCCAUGUUUAAA | 0.0251 µM | 0.0225 µM |  | 
CAGUACUGAGGAUAUACAUGAGGAUCACCCAUGUGCUCUAGCUAGGAUACUAGCAUUAGUAGAAGGCAGUACUG | 0.015 µM | 0.136 µM |  | 
GUGUAGUCAGGAUAUACAUAGGAAGAGAAUAUAAUAUAAGUACAUGAGGAUCACCCAUGUAGAAGGGACAGUGU | 0.0353 µM | 0.0399 µM |  | 
UAAUAUUUAUGAUAUUAUUACAUUAGAAGGCUAGACAUGUGGAUACAUGAGGAUCACCCAUGUAUAGAGGAUAUAGACAUAUAU | 0.0318 µM | 0.0536 µM |  | 
GCAGAAAGUGUAGGAUAUAGAAAUUAGCGGAAACGCAAUACAUGAGGAUCACCCAUGUUUCCUCACUAGAAGGGCAAAAGCUGC | 0.0168 µM | 0.0141 µM |  | 
GGUGGCGACGAGAAGGUUCACACAUGAGGAUCACCCAUGUAUGACAUGAGGAUCACCCAUGUAAGGGAGGAUAUUGGAUUUACC | 0.0928 µM | 0.0914 µM |  | 
GCUGACGAUGUAGGAUAUCAGUAUAAUAAAUACUGAGAAGGACAUGAGGAUCACCCAUGUAAAAUCCCGUCAGCGAGGAAACUC | 0.0171 µM | 0.0238 µM |  | 
AACUGCGCAUGAGGAUAUCCCGGACAUGAGGAUCACCCAUGUAAGCACAAGGGAGAAGGCAUGUGCCUCAAUUAGUUCCCACAA |  |  | 0.0619 µM | 0.00708 µM
AGUGUCAUCGAGAAGGCUUCAACAUGAGGAUCACCCAUGUUGUAAUAUGGGAGGAUAUCGAUGAUACAGCUACGUUUCGUAGCA |  |  | 0.007 µM | 0.00503 µM
UUAUUAUAUGUAGGAUAUGCAUAUUGUUAUUAUGCAGAAGGACAUGAGGAUCACCCAUGUAUAUUAUUAUUAUAUAUUAUAUAU | 0.0294 µM | 0.0488 µM |  | 
GUCAGCUCGUGAGGAUAUACAACCCUGCUUCGGCAGUGUAUUAAGAUCACAUGAGGAUCACCCAUGUAGAAGGCACGAGCUGAU | 0.0103 µM | 0.146 µM |  | 
GUAGCUACAUGAGGAUCACCCAUGUAGGAUAUCGCUAUUGUAAUCAUGUUACAUGAUUACAAUAGCGAGAAGGACGUUAGCUAC | 0.0065 µM | 0.00716 µM |  | 
GUCCGGCGUGUAGGAUAUGGAUCCGAUUAGGAUCCAGAAGGACAUGAGGAUCACCCAUGUACAUGUAAACAGUCAUCACCGGAC | 0.0064 µM | 0.00741 µM |  | 
GCGACGAAAGUCGAACGAUGUAGCAGAAGGACAUGAGGAUCACCCAUGUCAGCUGUAACAGCCAUGUAGGAUAUGCUACAUCGC | 0.00419 µM | 0.00542 µM |  | 

Sequence | apparent Kd [1] | apparent Kd [2] | apparent Kd [3] | apparent Kd [4]
GUCGGAAACGACAAAAGUAGCAUACGAGAAGGUUGAUCCAAGACAUGAGGAUCACCCAUGUAGAUAGAGGAUAUUGAAUGCUAC |  |  | 0.31 µM | 0.244 µM
GGUUGGCGAGGAUAUACAUGAGGAUCACCCAUGUGGUCCUGUGGCUGAUCUUGCCUUUGUAGAAGGCGCGAAUC | 0.0254 µM | 0.103 µM |  | 
CCCACGAAAGUCGAACGAUGAUGGAGAAGGAGUAUAACAUGACAUGAGGAUCACCCAUGUGCCAACUAGGAUAUCCAUCAUGGG | 0.00972 µM | 0.00855 µM |  | 
CGUCAGUGAGGAUAUGGUAUCGUGUACAUGAGGAUCACCCAUGUUUCUUGGGACUAUAUACUAGAAGGCACUGACG | 0.016 µM | 0.0353 µM |  | 
AUACUCUUUGUGAGGAUAUCGUUUUCUUUACGGUUCGAGAAGGCACAUGAGGAUCACCCAUGUUUGACGUGAAU | 0.0244 µM | 0.0565 µM |  | 
AUCAGCUCGUCAGGAUAUACGUCACUGCGUCAGCAGUGUGGUAAGAUCACAUGAGGAUCACCCAUGUAGAAGGGACGUGCUGAU | 0.0133 µM | 0.314 µM |  | 
AGGACAAGGCAGAAGGGACAUGAGGAUCACCCAUGUACCGUGGUUCAGCAGUCAGGAUAUGCCAUAUGUAAACAUAUCGUAAGA | 0.0121 µM | 0.108 µM |  | 
CCGCUGUGAGGAUAUUAGUAGUAGUCAGAAUAGACUAUUACUGAGAAGGCACAUGAGGAUCACCCAUGUCGCGG | 0.0312 µM | 0.0431 µM |  | 
GUCGGAAACGACAAACGUAGCAUACGAGAAGGCUGAUCCACGACAUGAGGAUCACCCAUGUAUUUAGAGGAUAUUGGAUGCUAC |  |  | 0.126 µM | 0.0203 µM
GGGCCCGGAGGAUAUACAUGAGGAUCACCCAUGUAUGUGUGUGUUAUUGCGCGCGCGUGUAGAAGGCCGGGCCC | 0.0199 µM | 0.0802 µM |  | 
GGAUCCAACACAGGAUAUGCUGGACUUUGUCCAGCAGAAGGGUGAAGAACAUGAGGAUCACCCAUGUGGAUCCAUAUAUUUAAC |  |  | 0.24 µM | 0.0168 µM
AAAAUCAAAUGAGGAUAUUCAUACACUACAUACGGAGAAGGCAUACAAUCAUGAGGACAUGAGGAUCACCCAUGUUGUGACCAU |  |  | 0.0299 µM | 0.0209 µM
GCACGGUAUGUAGGAUAUGCAUAGCAUUGCUAUGCAGAAGGACAUGAGGAUCACCCAUGUAUGUAUUCCAUACUAAUCCCGUGU | 0.00555 µM | 0.0052 µM |  | 
AUAAUGUGAGGAUAUACAUGAGGAUCACCCAUGUAAUUAAAUCGGAGAGCCACAAUUCGUAGAAGGUACAUUUA | 0.022 µM | 0.0277 µM |  | 
UGAUCGAGAGAUCUUAGAUUCUGGUAGGAUAUACAUAUAGUAAUAUAGACAUGAGGAUCACCCAUGUAGAAGGACUAGAGUCUA | 0.0069 µM | 0.00865 µM |  | 
ACACGACAUGAGGAUCACCCAUGUGAGGAUAUCGAUCUACACUAUGCCCAUAGUCUCUCGAGAAGGCACACUAA | 0.0306 µM | 0.0317 µM |  | 
UGAAACUACGAGAAGGACAUGUGGUCCUUCAGUUACAUGAGGAUCACCCAUGUAGGAUAUCGUAGUUUCAGGAUCGUGAGAUCG | 0.0347 µM | 0.0104 µM |  | 
GCGUUACAUGAGGAUCACCCAUGUGAGGAUAUGGUGCGGUAGUGUCCUGUCGCGUACUCCAGAAGGCACGGGUG | 0.215 µM | 0.0917 µM |  | 
CCGUCCUGAGGAUAUCCACCCUCAUACAUGAGGAUCACCCAUGUUCACCCUUGGGUUCCCGGAGAAGGCAGUUUUC | 0.243 µM | 0.374 µM |  | 
GGAGCUCCUGACAUGAGGAUCACCCAUGUUCACUUAUUAAAUCAGGAUAUCGUCUCGAAACGAGACGAGAAGGGAUAUGCUCCU |  |  | 0.00767 µM | 0.00701 µM
CUGAAUAGAGGAUAUUGUACUGCUGACAUGAGGAUCACCCAUGUAUGUUAACUCGGCCGUCGAGAAGGCUAACAUA | 0.0428 µM | 0.0267 µM |  | 
UGUAACCAAGGAUAUACAUGAGGAUCACCCAUGUAAUGUAGUAUAGUGUGUGUGAGGUGUAGAAGGAGGGAUGU | 0.0763 µM | 0.0736 µM |  | 
GGUACCAUCACAGGAUAUGCUUUUCUUUGGGAAGCAGAAGGGUGUAACAUGAGGAUCACCCAUGUGGUGCCAGGGCGUUAGCCC |  |  | 0.188 µM | 0.0168 µM
UCGGCGCGAGGAUAUACGUUUGCUUUUUUUCGUUUUUGUGUACAUGAGGAUCACCCAUGUAGAAGGCGCGCCGC | 0.0152 µM | 0.0224 µM |  | 
GGAUAGAACAGAGGAUAUACGUGCUAGAGAUACUAGCAAAAUUUCCUCACAUGAGGAUCACCCAUGUAGAAGGCUGUCCUAUCG | 0.0118 µM | 0.208 µM |  | 
CACUGCAAUGUAGGAUAUCGACUGGAUAACAGUCGAGAAGGACAUGAGGAUCACCCAUGUCAUCCUAAUAAUAAAUAAGCAGUG | 0.0153 µM | 0.0192 µM |  | 
GCAUGUGUAUAAGGAUAUGCAUCACUGAGAAAUUUAGUGAGGAAGAUCACAUGAGGAUCACCCAUGUAGAAGGUAUACACGUGC | 0.00732 µM | 0.0523 µM |  | 
